From ChEMBL document CHEMBL3244290, “N-Alkyl derivatives of (+/-)-alpha-methyldopamine” (J Med Chem, 1979)
Activity calls are given as the source filed them. The rule behind the calls is not given here.

What was measured:
Rattus norvegicus [1] = species on record: Rattus norvegicus; test: Toxicity in Sprague-Dawley rat assessed as biting up to 50 ug injection into nucleus accumbens; format: organism-based; settings: in vivo, other
Summary of the method: (§1)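 Male Sprague-Dawley rats (250 ± 25 g) with stereotaxic guide cannulae aimed at the nucleus accumbens. Tested 10–14 days after surgery with a bilateral 1 μL infusion over 60 s; each rat used once and placement checked histologically. Locomotion counted by photocell cage. Stereotypy scored, where 3–4 = biting, gnawing or licking. Pretreatments given ip: α-methyl-p-tyrosine 250 mg/kg 6 h before, or haloperidol 0.1, propranolol 5 or aceperone 2.5 mg/kg 30 min before.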

Canis familiaris [2] = test: Toxicity in dog assessed as emesis at 2 mg/kg, sc; format: organism-based, Canis lupus familiaris; design: dose 2 mg/kg, route subcutaneous; settings: in vivo
Summary of the method: (§2)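 Unanaesthetised dogs. For emesis, compound given sc and dogs watched 45 min for an emetic response. For antagonism, compound given sc and apomorphine 100 μg/kg 15 min later.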

Canis familiaris [3] = test: Increase in blood pressure in dog at 0.5 mg/kg, iv by cardiotachometer; format: functional, Canis lupus familiaris
Summary of the method: (§3)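 Anaesthetised dog (barbital 200 mg/kg). Compounds given intravenously, highest dose tested 1.0 mg/kg. Blood pressure recorded from the right femoral artery and heart rate by cardiometer. Resting heart rate, blood pressure and positive chronotropic responses were assessed after dosing. Doses calculated as free base.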

Canis familiaris [4] = test: Increase in resting heart rate in dog at 0.5 mg/kg, iv by cardiotachometer; format: functional, organism-based; design: dose 0.5 mg/kg; settings: Canis lupus familiaris; summary of the method: as §3
Rattus norvegicus [5] = species on record: Rattus norvegicus; test: Toxicity in Sprague-Dawley rat assessed as gnawing up to 50 ug injection into nucleus accumbens; format: organism-based; settings: in vivo, other; summary of the method: as §1
Rattus norvegicus [6] = species on record: Rattus norvegicus; test: Toxicity in Sprague-Dawley rat assessed as locomotor hyperactivity treated bilateral injection into nucleus accumbens at 50 ug; format: organism-based; settings: in vivo, other; summary of the method: as §1
Canis lupus familiaris = species on record: Canis lupus familiaris; test: Inhibition of electric stimulated dog right cardioaccelerator nerve; format: functional
Summary of the method: (§4)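 Dog cardioaccelerator nerve preparation under barbital (200 mg/kg) anaesthesia. Compounds given intravenously up to 1.0 mg/kg. Positive chronotropic responses read by cardiometer, with blood pressure taken from the right femoral artery.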

Felis catus [7] = species on record: Felis catus; test: Inhibition of field stimulation-induced positive ionotrophic response in cat atria; format: functional; settings: Cardiac atrium
[8] = Toxicity in pigeon assessed as pecking; settings: columbidae
Summary of the method: (§5)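 Pigeons. Compounds given intramuscularly at up to 4 mg/kg to test induction of pecking. Antagonism of pecking induced by apomorphine (1.62 μM/kg) was also tested, and ED50 values were estimated.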

Rattus norvegicus [9] = test: Induction of rotation in rat with unilateral denervation of caudate nucleus at 4 mg/kg, sc; format: functional, organism-based; design: dose 4 mg/kg
Summary of the method: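 Rats given a unilateral 6-hydroxydopamine injection into the substantia nigra. Compounds dosed subcutaneously and the rotations they induced were counted. Apomorphine served as the reference.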

Rattus norvegicus [10] = species on record: Rattus norvegicus; test: Toxicity in Sprague-Dawley rat assessed as licking up to 50 ug injection into nucleus accumbens; format: organism-based; settings: in vivo, other; summary of the method: as §1
Canis familiaris [11] = test: Inhibition of apomorphine-induced emesis in dog at 2 mg/kg, sc; format: functional, organism-based; design: dose 2 mg/kg; settings: Canis lupus familiaris; summary of the method: as §2
Felis catus [12] = species on record: Felis catus; test: Inhibition of field stimulation-induced positive chronotrophic response in cat atria; format: functional; settings: Cardiac atrium
Columbidae = test: Inhibition of apomorphine-induced pecking in pigeon; format: functional; summary of the method: as §5
Canis familiaris [13] = test: Increase in heart rate in dog at 1 mg/kg, iv by cardiotachometer; format: functional, organism-based; design: dose 1 mg/kg; settings: Canis lupus familiaris; summary of the method: as §3
Canis familiaris [14] = test: Increase in ionotrophic response in dog following field stimulation at 1 mg/kg, iv by cardiotachometer; format: functional, organism-based; design: dose 1 mg/kg; settings: Canis lupus familiaris; summary of the method: as §4
Canis familiaris [15] = test: Increase in ionotrophic response in iv dosed dog following field stimulation assessed as minimum effective dose by cardiotachometer; format: functional, Canis lupus familiaris; design: unit not given here; summary of the method: as §4
Mus musculus [16] = test: Toxicity in albino B.K.W mouse assessed as stereotyped behaviour at 20 to 80 mg/kg, sc; format: organism-based; design: dose 20-80 mg/kg, route subcutaneous; settings: in vivo
Summary of the method: (§6)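 Mice dosed subcutaneously at 20, 40 and 80 mg/kg in 1 mL/kg, doses as free base. Climbing scored as all four paws on the wire, giving a climbing index (% time over 30 min after the first climb) and the maximum time of a single climb. Circling was tested in mice with a unilateral caudate-putamen electrolesion, pre-selected for circling of 7 or more revolutions/2 min in response to apomorphine. Stereotypy was also recorded.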

Mus musculus [17] = test: Toxicity in albino B.K.W mouse assessed as climbing behaviour at 20 to 80 mg/kg, sc; format: organism-based; design: dose 20-80 mg/kg, route subcutaneous; settings: in vivo; summary of the method: as §6
Mus musculus [18] = test: Toxicity in albino B.K.W mouse assessed as circling behaviour at 20 to 80 mg/kg, sc; format: organism-based; design: dose 20-80 mg/kg, route subcutaneous; settings: in vivo; summary of the method: as §6

| SMILES | Activity (Rattus norvegicus [1]) | Activity (Canis familiaris [2]) | Activity (Canis familiaris [3]) | Activity (Canis familiaris [4]) | Activity (Rattus norvegicus [5]) | Activity (Rattus norvegicus [6]) | inhibition (Canis lupus familiaris) | inhibition (Felis catus [7]) | Activity [8] | Activity (Rattus norvegicus [9]) | Activity (Rattus norvegicus [10]) | Activity (Canis familiaris [11]) | inhibition (Felis catus [12]) | inhibition (Columbidae) | Activity (Canis familiaris [13]) | Activity (Canis familiaris [14]) | MED (Canis familiaris [15]) | Activity (Mus musculus [16]) | Activity (Mus musculus [17]) | Activity (Mus musculus [18]) |
| --- | --- | --- | --- | --- | --- | --- | --- | --- | --- | --- | --- | --- | --- | --- | --- | --- | --- | --- | --- | --- |
| COc1ccc(CC(C)N)cc1OC.Cl (racemic) | Non-toxic | Non-toxic | <=10 mmHg | inactive | Non-toxic | Non-toxic | inactive | inactive | Non-toxic | inactive | Non-toxic | inactive | inactive |  |  |  |  |  |  |  |
| CNC(C)Cc1ccc(OC)c(OC)c1.Cl (racemic) |  | Non-toxic | <=10 mmHg | inactive |  |  | inactive | inactive | Non-toxic | inactive |  | inactive | inactive |  |  |  |  |  |  |  |
| COc1ccc(CC(C)N(C)C)cc1OC.Cl (racemic) |  | Non-toxic | <=10 mmHg | inactive |  |  | inactive | inactive | Non-toxic | inactive |  | inactive | inactive | Active |  |  |  |  |  |  |
| CCN(CC)C(C)Cc1ccc(OC)c(OC)c1.Cl (racemic) |  | Non-toxic | <=10 mmHg | inactive |  |  | inactive | inactive | Non-toxic | inactive |  | inactive | inactive | Active | Active | Active | 20 |  |  |  |
| CCCN(CCC)C(C)Cc1ccc(OC)c(OC)c1.Cl (racemic) |  | Non-toxic | <=10 mmHg | inactive |  |  | inactive | inactive | Non-toxic |  |  | inactive | inactive | Active |  |  |  |  |  |  |
| CCCCN(CCCC)C(C)Cc1ccc(OC)c(OC)c1.Cl (racemic) |  | Non-toxic | <=10 mmHg | inactive |  |  | inactive | inactive | Non-toxic |  |  | inactive | inactive |  |  |  |  |  |  |  |
| CCCNC(C)Cc1ccc(OC)c(OC)c1.Cl (racemic) | Non-toxic | Non-toxic | <=10 mmHg | inactive | Non-toxic | Non-toxic | inactive | inactive | Non-toxic | inactive | Non-toxic | inactive | inactive |  | Active | Active | 20 |  |  |  |
| CCCCNC(C)Cc1ccc(OC)c(OC)c1.Cl (racemic) |  | Non-toxic | <=10 mmHg | inactive |  |  | inactive | inactive | Non-toxic |  |  | inactive | inactive |  | Active | Active | 20 |  |  |  |
| CCNC(C)Cc1ccc(OC)c(OC)c1.Cl (racemic) |  | Non-toxic | <=10 mmHg | inactive |  |  | inactive | inactive | Non-toxic |  |  | inactive | inactive |  |  |  |  |  |  |  |
| COc1ccc(CC(C)NC(C)C)cc1OC.Cl (racemic) |  | Non-toxic | <=10 mmHg | inactive |  |  | inactive | inactive | Non-toxic | inactive |  | inactive | inactive |  |  |  |  |  |  |  |
| COc1ccc(CC(C)N(C)C(C)C)cc1OC.Cl (racemic) |  | Non-toxic | <=10 mmHg | inactive |  |  | inactive | inactive | Non-toxic |  |  | inactive | inactive | Active | Active | Active | 20 |  |  |  |
| Br.CCCCNC(C)Cc1ccc(O)c(O)c1 (racemic) | Non-toxic | Non-toxic | <=10 mmHg | inactive | Non-toxic | Non-toxic | inactive | inactive | Non-toxic |  | Non-toxic | inactive | inactive |  |  |  |  | Non-toxic | Non-toxic | Non-toxic |
| Br.CCCCN(CCCC)C(C)Cc1ccc(O)c(O)c1 (racemic) | Non-toxic | Non-toxic |  |  | Non-toxic | Non-toxic | inactive | inactive | Non-toxic |  | Non-toxic | inactive | inactive |  |  |  |  | Non-toxic | Non-toxic | Non-toxic |
